Data published in ChEMBL document CHEMBL4706530, “Synthesis, inhibitory activity and in silico docking of dual COX/5-LOX inhibitors with quinone and resorcinol core” (Eur J Med Chem, 2020).
Active and inactive are the calls of the source.

How the values were obtained:
[1] = biological target: T1, Prostaglandin G/H synthase 1 (Ovis aries, UniProt P05979); assay: Inhibition of ovine COX-1 assessed as reduction in PGE2 level using 10 uM arachidonic acid as substrate preincubated with enzyme for 5 mins followed by substrate addition and measured after 20 mins by ELISA
T1 sequence (P05979 whole entry): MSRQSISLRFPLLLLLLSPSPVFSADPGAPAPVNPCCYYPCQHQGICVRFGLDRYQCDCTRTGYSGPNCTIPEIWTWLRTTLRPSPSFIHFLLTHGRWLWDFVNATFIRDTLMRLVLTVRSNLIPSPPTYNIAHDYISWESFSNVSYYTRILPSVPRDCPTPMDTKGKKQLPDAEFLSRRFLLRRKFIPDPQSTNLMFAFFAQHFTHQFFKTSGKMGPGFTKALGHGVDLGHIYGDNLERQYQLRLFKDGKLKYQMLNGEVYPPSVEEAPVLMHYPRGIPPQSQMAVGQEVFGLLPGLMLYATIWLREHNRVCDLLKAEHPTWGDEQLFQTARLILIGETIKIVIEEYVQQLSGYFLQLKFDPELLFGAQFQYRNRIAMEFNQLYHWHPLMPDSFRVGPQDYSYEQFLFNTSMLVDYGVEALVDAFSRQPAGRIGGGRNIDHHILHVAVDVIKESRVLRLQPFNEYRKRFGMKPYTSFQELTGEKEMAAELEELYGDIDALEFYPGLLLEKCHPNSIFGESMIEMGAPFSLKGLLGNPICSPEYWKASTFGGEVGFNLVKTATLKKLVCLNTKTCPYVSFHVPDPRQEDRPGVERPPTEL
Summary of the method: (§1)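 Enzyme in 100 mM Tris pH 8.0 with 5 µM porcine hematin, 18 mM L-epinephrine and 50 µM Na2EDTA. Compound in DMSO (DMSO blank) 5 min at room temperature. Arachidonic acid (10 µM) added, 20 min at 37°C. Stopped with 10% formic acid, diluted 1:15, PGE2 measured by ELISA at 405 nm as % inhibition versus blank. At least three experiments in at least duplicate. Non-active below 50% inhibition at 20 µM.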

[2] = biological target: T2, Polyunsaturated fatty acid 5-lipoxygenase (Homo sapiens, UniProt P09917); assay: Inhibition of human recombinant 5-LOX assessed as reduction in LTB4 level using 800 uM arachidonic acid as substrate preincubated with enzyme for 10 mins followed by substrate addition and measured after 10 mins by ELISA
T2 sequence (P09917 whole entry): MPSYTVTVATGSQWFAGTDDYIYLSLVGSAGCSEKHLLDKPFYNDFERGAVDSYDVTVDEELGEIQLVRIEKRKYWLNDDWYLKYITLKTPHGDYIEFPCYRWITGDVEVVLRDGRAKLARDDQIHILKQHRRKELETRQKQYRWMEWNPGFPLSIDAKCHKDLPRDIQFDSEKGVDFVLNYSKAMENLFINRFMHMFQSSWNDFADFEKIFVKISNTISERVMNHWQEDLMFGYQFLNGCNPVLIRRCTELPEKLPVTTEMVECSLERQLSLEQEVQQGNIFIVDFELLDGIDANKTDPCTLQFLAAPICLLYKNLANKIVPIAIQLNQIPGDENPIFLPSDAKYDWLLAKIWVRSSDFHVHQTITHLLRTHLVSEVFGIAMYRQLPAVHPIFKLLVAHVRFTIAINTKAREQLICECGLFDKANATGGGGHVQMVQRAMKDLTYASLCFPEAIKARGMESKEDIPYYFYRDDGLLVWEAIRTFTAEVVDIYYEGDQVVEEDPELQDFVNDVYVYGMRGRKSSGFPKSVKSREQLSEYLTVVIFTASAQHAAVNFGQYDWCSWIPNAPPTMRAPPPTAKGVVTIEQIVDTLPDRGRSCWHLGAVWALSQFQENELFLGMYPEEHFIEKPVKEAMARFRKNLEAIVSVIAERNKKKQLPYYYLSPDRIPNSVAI
Summary of the method: (§2)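 Human recombinant 5-LOX, 1 unit per reaction, in PBS pH 7.4 containing 1 mM Na2EDTA and 200 µM ATP. Compound in DMSO (DMSO blank) held 10 min at 4°C. CaCl2 added, reaction started with arachidonic acid (800 µM solution) for 10 min at 37°C. Formic acid stop, 1:15 dilution, LTB4 measured by ELISA as % inhibition versus blank. At least three experiments in at least duplicate.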

[3] = biological target: T3, Prostaglandin G/H synthase 2 (Homo sapiens, UniProt P35354); assay: Inhibition of human recombinant COX-2 assessed as reduction in PGE2 level using 10 uM arachidonic acid as substrate preincubated with enzyme for 5 mins followed by substrate addition and measured after 20 mins by ELISA
T3 sequence (P35354 whole entry): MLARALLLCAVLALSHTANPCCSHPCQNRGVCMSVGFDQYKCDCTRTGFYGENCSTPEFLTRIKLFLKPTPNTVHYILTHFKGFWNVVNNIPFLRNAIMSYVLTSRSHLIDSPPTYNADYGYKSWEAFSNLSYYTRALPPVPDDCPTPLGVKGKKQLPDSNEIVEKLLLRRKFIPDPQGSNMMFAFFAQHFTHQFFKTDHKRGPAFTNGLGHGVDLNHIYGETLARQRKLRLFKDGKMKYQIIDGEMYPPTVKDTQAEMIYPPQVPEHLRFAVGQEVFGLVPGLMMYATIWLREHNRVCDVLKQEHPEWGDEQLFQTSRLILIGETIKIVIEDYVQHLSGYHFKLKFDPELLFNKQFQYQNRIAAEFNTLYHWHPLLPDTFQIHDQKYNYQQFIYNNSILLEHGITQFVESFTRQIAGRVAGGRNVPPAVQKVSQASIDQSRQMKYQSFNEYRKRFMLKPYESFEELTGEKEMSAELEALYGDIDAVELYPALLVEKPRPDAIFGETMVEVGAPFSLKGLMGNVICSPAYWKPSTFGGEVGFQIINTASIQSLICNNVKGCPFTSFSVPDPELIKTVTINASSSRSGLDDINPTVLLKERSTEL

[4] = Selectivity index, ratio of IC50 for ovine COX-1 to IC50 for human recombinant COX-2
[5] = Antioxidant activity assessed as radical scavenging activity measured after 30 mins by DPPH assay; assay type: functional
Summary of the method: (§3)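 Test compounds in methanol, two-fold serial dilution to final 3.125–400 µM, incubated 30 min with DPPH in methanol (stated final […]) at room temperature in the dark. Absorbance read at 517 nm. Trolox and L-ascorbic acid served as positive references. Activity expressed as EC50.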

[6] = biological target: T4, Prostaglandin G/H synthase 1 (Ovis aries) (UniProt P05979); assay: Inhibition of ovine COX-1 assessed as reduction in PGE2 level using 10 uM arachidonic acid as substrate at 20 uM preincubated with enzyme for 5 mins followed by substrate addition and measured after 20 mins by ELISA relative to control; conditions: time 25.0 min; summary of the method: as §1
T4 sequence (whole entry): T1 sequence (P05979 whole entry)

[7] = biological target: T5, Polyunsaturated fatty acid 5-lipoxygenase (Homo sapiens) (UniProt P09917); assay: Inhibition of human recombinant 5-LOX assessed as reduction in LTB4 level using 800 uM arachidonic acid as substrate at 5 uM preincubated with enzyme for 10 mins followed by substrate addition and measured after 10 mins by ELISA relative to control; conditions: time 20.0 min
T5 sequence (whole entry): T2 sequence (P09917 whole entry)
Summary of the method: as §2, with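 “duplicate. Non-active cutoff below 50% inhibition at 5 µM.” for “duplicate.”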

[8] = biological target: T6, Prostaglandin G/H synthase 2 (Homo sapiens) (UniProt P35354); assay: Inhibition of human recombinant COX-2 assessed as reduction in PGE2 level using 10 uM arachidonic acid as substrate at 20 uM preincubated with enzyme for 5 mins followed by substrate addition and measured after 20 mins by ELISA relative to control; conditions: time 25.0 min; summary of the method: as §1
T6 sequence (whole entry): T3 sequence (P35354 whole entry)

[9] = biological target: T1, Prostaglandin G/H synthase 1; assay: Competitive inhibition of ovine COX-1 assessed as reduction in PGE2 level using 50 nM arachidonic acid as substrate preincubated with enzyme for 5 mins followed by substrate addition and measured after 20 mins by ELISA
Summary of the method: (§4)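 Substrate-dependence test. Enzyme in 100 mM Tris pH 8.0 with 5 µM porcine hematin, 18 mM L-epinephrine and 50 µM Na2EDTA. Compound in DMSO (DMSO blank) preincubated 5 min at room temperature. Arachidonic acid added to final 50, 250 or 1250 nM, then 20 min at 37°C. Stopped with 10% formic acid, diluted 1:15, PGE2 quantified by ELISA at 405 nm. Inhibition calculated versus blank at the same AA level.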

[10] = biological target: T1, Prostaglandin G/H synthase 1; assay: Competitive inhibition of ovine COX-1 assessed as reduction in PGE2 level using 1250 nM arachidonic acid as substrate preincubated with enzyme for 5 mins followed by substrate addition and measured after 20 mins by ELISA; summary of the method: as §4
[11] = biological target: T1, Prostaglandin G/H synthase 1; assay: Competitive inhibition of ovine COX-1 assessed as reduction in PGE2 level using 250 nM arachidonic acid as substrate preincubated with enzyme for 5 mins followed by substrate addition and measured after 20 mins by ELISA; summary of the method: as §4
[12] = biological target: T2, Polyunsaturated fatty acid 5-lipoxygenase; assay: Inhibition of human recombinant 5-LOX assessed as reduction in LTB4 level using 5 to 80 uM arachidonic acid as substrate preincubated with enzyme for 10 mins followed by substrate addition and measured after 10 mins by ELISA
Summary of the method: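 Human recombinant 5-LOX, 1 unit per reaction, in PBS pH 7.4 with 1 mM Na2EDTA and 200 µM ATP. Compound in DMSO preincubated 10 min at 4°C. CaCl2 added, then arachidonic acid at final 5, 20 or 80 µM, 10 min at 37°C. Stopped with 10% formic acid, diluted 1:15, LTB4 measured by ELISA. Inhibition calculated versus blank at the matching AA level.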

[13] = Antioxidant activity assessed as radical scavenging activity at 400 uM measured after 30 mins by DPPH assay; assay type: functional; summary of the method: as §3

Structure (SMILES) | IC50 [1] [nM] | IC50 [2] [nM] | IC50 [3] [nM] | Ratio IC50 [4] | other results
Cc1c(C)c2c(c(C)c1O)CCC(C)(C(=O)O)O2 (configuration not stated) [TROLOX] | – | – | – | – | EC50 [5]: 32500 nM
CCCCCCCCCCCCCCCc1cc(O)cc(O)c1 [CARDOL] | 5610 | – | 2360 | 2.38 | inhibition [7]: < 50%
CCCCCCCCCCCCCC1=CC(=O)C=C(OC)C1=O | 250 | 1050 | 880 | – | –
CCCCCc1cc(OC(C)=O)cc(OC)c1OC(C)=O | – | 1090 | – | – | inhibition [8]: < 50%; inhibition [6]: < 50%
CCCCCCCCCCCCCc1cc(O)cc(O)c1 | 2380 | – | 2740 | 0.87 | inhibition [7]: < 50%
CCCCCC1=CC(=O)C=C(OC)C1=O [Primin] | 18900 | 1370 | 1900 | 9.96 | –
CCCCCCCCCCCCCc1cc(OC(C)=O)cc(OC)c1OC(C)=O | – | 1020 | – | – | inhibition [8]: < 50%; inhibition [6]: < 50%
COc1cc(O)cc(Br)c1O | 6110 | 1140 | 4810 | 1.27 | –
CCCCCc1cccc(OC)c1O | 5420 | 3720 | 4650 | 1.17 | –
O=C1O[C@H]([C@@H](O)CO)C(O)=C1O [ASCORBIC ACID] | – | – | – | – | EC50 [5]: 31100 nM
CCCCCc1cc(O)cc(O)c1 [WHILE OLIVETOL] | 13600 | – | 17300 | 0.79 | inhibition [7]: < 50%
COC1=CC(=O)C=C(Br)C1=O | 15600 | 1670 | 4480 | 3.47 | –
CCCCCCCCCCCCCc1cc(O)cc(OC)c1O | 3380 | 1490 | 1550 | 2.18 | –
CCCCCc1cc(O)cc(OC)c1 | – | – | 15900 | – | inhibition [7]: < 50%; inhibition [6]: < 50%

The remaining molecules from weak to strong by IC50 [2], led by results:

IC50 [1] [nM] | IC50 [2] [nM] | IC50 [3] [nM] | Ratio IC50 [4] | Structure (SMILES) | other results
15800 | 1010 | 5820 | 2.71 | CCCCCC1=CC(=O)C=C(OC)C1=N | –
– | 940 | – | – | CCCCCc1cc(O)cc(OC)c1O | inhibition [8]: < 50%; inhibition [6]: < 50%
– | 790 | 8970 | – | CCCCCCCCCCCCCCCC1=CC(=O)C=C(OC)C1=O | inhibition [6]: < 50%
1070 | 340 | 570 | 1.88 | CCCCCCCCCCCC1=CC(=O)C=C(OC)C1=O | IC50 [9]: 800 nM; IC50 [10]: > 20000 nM; IC50 [11]: 2770 nM; IC50 [12]: 710 nM; Activity [13]: inactive
1070 | 280 | 550 | 1.95 | CCCCCCCCCCCc1cc(O)cc(OC)c1O | –
– | 170 | – | – | COC1=CC(=O)C=C(Br)C1OC(C)=O (configuration not stated) | inhibition [8]: < 50%; EC50 [5]: 45600 nM; inhibition [6]: < 50%
2650 | 140 | 2710 | 0.98 | CCCCCCCCCCCCCCCc1cc(O)cc(OC)c1O | –
